This note sets out measurements from ChEMBL document CHEMBL1255453, “Affinity of ceftaroline and other beta-lactams for penicillin-binding proteins from Staphylococcus aureus and Streptococcus pneumoniae” (Antimicrob Agents Chemother, 2010).

Converted amounts (≈) assume the structure as drawn.

In general, MIC refers to the lowest concentration that inhibits growth of the organism. One may read the IC50 as the concentration that inhibits the measured activity by half.

Test [1] relates to Staphylococcus aureus. Put plainly: Antibacterial activity against methicillin-, vancomycin-susceptible Staphylococcus aureus ATCC 29213 by macrodilution method. The test is classed as functional. Put shortly: (§1)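 CLSI broth macrodilution MICs. The S. aureus set is 5 MRSA strains (hVISA, VISA, VRSA) plus 1 MSSA. The S. pneumoniae set is 7 clonally unrelated clinical isolates, categorised by penicillin G against 2006 CLSI M100-S17 criteria (resistant ≥2 μg/ml, susceptible ≤0.06 μg/ml).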

The nature of test [2]: Binding affinity to methicillin-, vancomycin-susceptible Staphylococcus aureus ATCC 29213 PBP3 by competitive binding assay. Put shortly: (§2)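 MSSA grown in brain heart infusion broth and harvested at OD600 0.3–0.4. Lysed with lysozyme, lysostaphin, DNase I, freeze-thaw and sonication; membranes collected at 100,000 × g. Membranes (100 μg protein) incubated with β-lactam 10 min at 37°C, then Bocillin FL 40 μg/ml, 15 min at 37°C. SDS-PAGE, fluorescence at 520 nm. IC50 is 50% inhibition of Bocillin FL binding; 3 membrane isolations.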

For test [3], the target named is T1, MecA (Staphylococcus aureus, UniProt Q7DHH4).
T1 sequence (Q7DHH4 whole entry): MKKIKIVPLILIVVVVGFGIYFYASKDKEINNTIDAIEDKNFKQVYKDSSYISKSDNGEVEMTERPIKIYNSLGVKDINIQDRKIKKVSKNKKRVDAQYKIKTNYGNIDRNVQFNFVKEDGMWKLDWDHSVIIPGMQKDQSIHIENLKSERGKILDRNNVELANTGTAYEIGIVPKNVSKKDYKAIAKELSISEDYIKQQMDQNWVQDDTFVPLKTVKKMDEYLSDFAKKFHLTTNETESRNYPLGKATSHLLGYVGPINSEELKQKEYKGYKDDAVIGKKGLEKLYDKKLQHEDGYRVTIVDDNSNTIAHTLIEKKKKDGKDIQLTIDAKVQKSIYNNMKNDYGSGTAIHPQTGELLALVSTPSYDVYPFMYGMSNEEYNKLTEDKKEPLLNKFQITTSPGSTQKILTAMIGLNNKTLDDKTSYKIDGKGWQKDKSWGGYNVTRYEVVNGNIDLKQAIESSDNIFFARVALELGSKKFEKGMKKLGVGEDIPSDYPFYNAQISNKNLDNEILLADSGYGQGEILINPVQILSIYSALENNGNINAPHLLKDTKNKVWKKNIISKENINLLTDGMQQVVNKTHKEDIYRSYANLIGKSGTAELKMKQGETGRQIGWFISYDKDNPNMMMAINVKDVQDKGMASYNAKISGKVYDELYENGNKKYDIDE
The experiment in a line: Binding affinity to methicillin-, vancomycin-resistant, beta-lactamase-positive Staphylococcus aureus 510 PBP2a by competitive binding assay. Put shortly: (§3)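 MRSA grown in brain heart infusion and harvested in exponential phase (OD600 0.3–0.4). Membranes prepared by lysozyme/lysostaphin/DNase, freeze-thaw and sonication, then ultracentrifugation. Membranes preincubated with clavulanic acid 1 mg/ml to saturate PBPs other than PBP2a. Then β-lactam 10 min at 37°C and Bocillin FL 40 μg/ml, 15 min at 37°C. SDS-PAGE fluorescence; IC50 = 50% inhibition of Bocillin FL binding; 3 isolations.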

The nature of test [4]: Binding affinity to methicillin-, vancomycin-susceptible Staphylococcus aureus ATCC 29213 PBP4 by competitive binding assay. In short, it runs like this: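 S. aureus grown in brain heart infusion broth and harvested at OD600 0.3 to 0.4. Membranes were prepared by lysozyme/lysostaphin/DNase I treatment, freeze-thaw, sonication and ultracentrifugation. Membranes (100 μg total protein) were preincubated with β-lactam for 10 min at 37°C, then labeled with 40 μg/ml Bocillin FL for 15 min at 37°C. SDS-PAGE with fluorescence imaging at 520 nm. IC50 is 50% inhibition of Bocillin FL binding; 3 membrane isolations.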

Test [5] is described as follows: Binding affinity to methicillin-, vancomycin-resistant, beta-lactamase-positive Staphylococcus aureus 510 PBP1 by competitive binding assay.
Test [6] is described as follows: Binding affinity to methicillin-, vancomycin-resistant, beta-lactamase-positive Staphylococcus aureus 510 PBP3 by competitive binding assay.
The nature of test [7]: Binding affinity to methicillin-resistant, vancomycin-intermediate, beta-lactamase-positive Staphylococcus aureus 1287 PBP3 by competitive binding assay.
For test [8], the system named is Staphylococcus aureus. Put plainly: Antibacterial activity against methicillin-resistant, vancomycin-intermediate, beta-lactamase-positive Staphylococcus aureus 1287 by macrodilution method. The test is classed as functional. Put shortly: as §1
In test [9] the test system is Staphylococcus aureus. The experiment in a line: Antibacterial activity against methicillin-, daptomycin-resistant, vancomycin-intermediate, beta-lactamase-positive Staphylococcus aureus 25 by macrodilution method. It counts as functional. In short, it runs like this: as §1
The nature of test [10]: Binding affinity to methicillin-, linezolid-resistant, vancomycin-intermediate, beta-lactamase-positive Staphylococcus aureus 2149A PBP4 by competitive binding assay.
In test [11] the test system is Streptococcus pneumoniae. Put plainly: Antibacterial activity against penicillin-resistant Streptococcus pneumoniae 24 by macrodilution method. The test is classed as functional. In short, it runs like this:
as §1

Test [12] in a line: Binding affinity to against methicillin-, daptomycin-resistant, vancomycin-intermediate, beta-lactamase-positive Staphylococcus aureus 25 PBP3 by competitive binding assay. In short, it runs like this: (§4)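 MRSA strain harvested in stationary phase (OD600 >2.00). Membranes prepared by enzymatic lysis, freeze-thaw, sonication and ultracentrifugation, then preincubated with clavulanic acid 1 mg/ml. β-Lactam competition 10 min at 37°C, then Bocillin FL 40 μg/ml, 15 min at 37°C. SDS-PAGE, 520 nm imaging; IC50 = 50% inhibition of Bocillin FL labeling; 3 membrane isolations.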

Test [13] is described as follows: Binding affinity to against methicillin-, daptomycin-resistant, vancomycin-intermediate, beta-lactamase-positive Staphylococcus aureus 25 PBP2 by competitive binding assay. In short, it runs like this: as §4
A short description of test [14]: Binding affinity to methicillin-resistant, vancomycin-intermediate, beta-lactamase-positive Staphylococcus aureus 1287 PBP4 by competitive binding assay.
Test [15] deals with Streptococcus pneumoniae. The experiment in a line: Antibacterial activity against penicillin-resistant Streptococcus pneumoniae 1394 by macrodilution method. The test is classed as functional. In short, it runs like this: as §1
In test [16] the test system is Staphylococcus aureus. Put plainly: Antibacterial activity against methicillin-, linezolid-resistant, vancomycin-intermediate, beta-lactamase-positive Staphylococcus aureus 2149A by macrodilution method. It counts as functional. In short, it runs like this:
as §1

A short description of test [17]: Binding affinity to methicillin-, linezolid-resistant, vancomycin-intermediate, beta-lactamase-positive Staphylococcus aureus 2149A PBP1 by competitive binding assay.
Test [18] has as its target T1, MecA. The experiment in a line: Binding affinity to methicillin-resistant, heteroresistant vancomycin-intermediate, beta-lactamase-negative Staphylococcus aureus 873 PBP2a by competitive binding assay. Put shortly: as §3
Test [19] in a line: Binding affinity to methicillin-, vancomycin-susceptible Staphylococcus aureus ATCC 29213 PBP1 by competitive binding assay. In short, it runs like this:
as §2

Test [20] can be described thus: Binding affinity to methicillin-, vancomycin-resistant, beta-lactamase-positive Staphylococcus aureus 510 PBP2 by competitive binding assay.
Test [21] concerns Staphylococcus aureus. Put plainly: Antibacterial activity against methicillin-resistant, heteroresistant vancomycin-intermediate, beta-lactamase-negative Staphylococcus aureus 873 by macrodilution method. It counts as functional. In short, it runs like this:
as §1

The test system of test [22] is Streptococcus pneumoniae. Put plainly: Antibacterial activity against penicillin-resistant Streptococcus pneumoniae 2688 by macrodilution method. The test is classed as functional. Put shortly:
as §1

Test [23] can be described thus: Binding affinity to methicillin-, vancomycin-resistant, beta-lactamase-positive Staphylococcus aureus 510 PBP4 by competitive binding assay.
Test [24] is described as follows: Binding affinity to methicillin-, linezolid-resistant, vancomycin-intermediate, beta-lactamase-positive Staphylococcus aureus 2149A PBP3 by competitive binding assay.

Regarding `CO/N=C(\C(=O)N[C@@H]1C(=O)N2C(C(=O)O)=C(COC(C)=O)CS[C@H]12)c1csc(N)n1` [CEFOTAXIME], the MIC in the test on Staphylococcus aureus [1] was 2 µg/mL (≈ 4.39 µM); against Staphylococcus aureus [8], 4 µg/mL (≈ 8.78 µM); in the test on Staphylococcus aureus [9], more than 64 µg/mL; against Streptococcus pneumoniae [11], 1 µg/mL (≈ 2.2 µM); against Streptococcus pneumoniae [15], 4 µg/mL (≈ 8.78 µM); in the test with Staphylococcus aureus [16], 32 µg/mL (≈ 70.3 µM). Besides, the MIC in the test with Staphylococcus aureus [21] is more than 64 µg/mL; against Streptococcus pneumoniae [22], 16 µg/mL (≈ 35.1 µM). Also, the 50% inhibitory concentration (IC50) was 1 µg/mL (≈ 2.2 µM) in test [2]; 2.2 µM on MecA [3]; more than 8 µg/mL in test [4]; 0.5 µg/mL (≈ 1.1 µM) in test [5]; 0.25 µg/mL (≈ 0.549 µM) in [6]; 1 µg/mL (≈ 2.2 µM) in [7]. In addition, the IC50 in test [10] was more than 128 µg/mL; in test [12], 1 µg/mL (≈ 2.2 µM); in test [13], 2 µg/mL (≈ 4.39 µM); in test [14], more than 128 µg/mL; in [17], 4 µg/mL (≈ 8.78 µM); at MecA [18], more than 281 µM. The 50% inhibitory concentration (IC50) was 0.25 µg/mL (≈ 0.549 µM) in test [19], 0.25 µg/mL (≈ 0.549 µM) in test [20], more than 128 µg/mL in test [23] and 2 µg/mL (≈ 4.39 µM) in test [24].

On to `CO/N=C(\C(=O)N[C@@H]1C(=O)N2C(C(=O)O)=C(CSc3nc(=O)c(O)nn3C)CS[C@H]12)c1csc(N)n1` [CEFTRIAXONE], for which the MIC against Staphylococcus aureus [1] was 2 µg/mL (≈ 3.61 µM); against Staphylococcus aureus [8], 8 µg/mL (≈ 14.4 µM); against Staphylococcus aureus [9], more than 64 µg/mL; with Streptococcus pneumoniae [11] it was 2 µg/mL (≈ 3.61 µM); against Streptococcus pneumoniae [15] it was 2 µg/mL (≈ 3.61 µM); against Staphylococcus aureus [16] it was 64 µg/mL (≈ 115 µM). Further, the MIC is more than 64 µg/mL against Staphylococcus aureus [21] and 8 µg/mL (≈ 14.4 µM) against Streptococcus pneumoniae [22]. Moreover, the IC50 in test [2] was 1 µg/mL (≈ 1.8 µM); at MecA [3], 1.8 µM; in test [4], more than 8 µg/mL; in test [5], 0.5 µg/mL (≈ 0.902 µM); in [6] it was 0.25 µg/mL (≈ 0.451 µM); in test [7], 1 µg/mL (≈ 1.8 µM). Also, the IC50 in test [10] was more than 128 µg/mL; in [12] it was 1 µg/mL (≈ 1.8 µM); in [13], 2 µg/mL (≈ 3.61 µM); in test [14], more than 128 µg/mL; in test [17], 4 µg/mL (≈ 7.21 µM); at MecA [18], more than 231 µM. Besides, the IC50 in test [19] was 0.25 µg/mL (≈ 0.451 µM); in test [20], 0.25 µg/mL (≈ 0.451 µM); in test [23], more than 128 µg/mL; in [24] it was 2 µg/mL (≈ 3.61 µM).

Take `CC1(C)S[C@@H]2[C@H](NC(=O)Cc3ccccc3)C(=O)N2[C@H]1C(=O)O` [PENICILLIN G]: the MIC came to 1 µg/mL (≈ 2.99 µM) with Staphylococcus aureus [1]; 32 µg/mL (≈ 95.7 µM) in the test on Staphylococcus aureus [8]; 64 µg/mL (≈ 191 µM) in the test on Staphylococcus aureus [9]; 4 µg/mL (≈ 12 µM) in the test on Streptococcus pneumoniae [11]; 4 µg/mL (≈ 12 µM) against Streptococcus pneumoniae [15]; 64 µg/mL (≈ 191 µM) with Staphylococcus aureus [16]. The minimal inhibitory concentration (MIC) against Staphylococcus aureus [21] and against Streptococcus pneumoniae [22] was 8 µg/mL (≈ 23.9 µM) each time. The IC50 in [2] was 1 µg/mL (≈ 2.99 µM); on MecA [3] it was 191 µM; in test [4], more than 8 µg/mL; in test [5], 128 µg/mL (≈ 383 µM); in [6], 4 µg/mL (≈ 12 µM); in test [7], 0.25 µg/mL (≈ 0.748 µM). Further, the IC50 in test [10] is more than 128 µg/mL; in [12], 0.5 µg/mL (≈ 1.5 µM); in test [13], 1 µg/mL (≈ 2.99 µM); in [14] it was 4 µg/mL (≈ 12 µM); in test [17], 2 µg/mL (≈ 5.98 µM); at MecA [18] it was 191 µM. Besides, the IC50 in [19] came out at 4 µg/mL (≈ 12 µM); in test [20] it was 64 µg/mL (≈ 191 µM); in test [23] it was 64 µg/mL (≈ 191 µM); in [24], 2 µg/mL (≈ 5.98 µM).
